MrgX1 allo act: allosterically activates human MrgX1 receptor signaling. AID 588675. MrgX1-HEK293, Fluo-4 calcium flux, FDSS; stronger effect = higher value. B-score at 10 µM. Q96LB2. 310,000 compounds, 0.63% hits;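 active = plate-corrected calcium response at least 3 library SD above typical, normal starting fluorescence, not activating the receptor alone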;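 also: compound read alongside a low EC10 to EC30 dose of BAM8-22 agonist; peak minus trough fluorescence over baseline measured at the second addition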
Target sequence (Q96LB2 whole entry, looked up): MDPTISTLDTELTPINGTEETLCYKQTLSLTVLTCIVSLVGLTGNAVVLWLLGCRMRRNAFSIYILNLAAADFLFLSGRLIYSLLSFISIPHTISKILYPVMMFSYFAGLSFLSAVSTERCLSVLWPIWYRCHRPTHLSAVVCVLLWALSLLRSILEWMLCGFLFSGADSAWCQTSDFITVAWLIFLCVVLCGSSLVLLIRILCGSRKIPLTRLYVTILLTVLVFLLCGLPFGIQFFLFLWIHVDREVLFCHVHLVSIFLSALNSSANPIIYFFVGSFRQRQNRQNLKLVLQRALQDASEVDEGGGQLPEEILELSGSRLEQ
MrgX1 agonist: activates human MrgX1 receptor signaling; Q96LB2; MrgX1-HEK293 cells, Fluo-4 calcium fluorescence, agonist mode; stronger effect = higher value; B-score at 10 µM; 310,000 compounds, 0.44% hits; AID 588627;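 active = calcium response B-score plate-corrected fluorescence ratio at least 3 library SD, with starting fluorescence B-score inside 5 SD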
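System – MrgX1-expressing HEK293 cells · Incubation – cells plated overnight, dye loaded 0.5 h 37 °C, 0.5 h room temperature · Technique – kinetic Fluo-4 NW fluorescence of intracellular calcium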
RGS4 block: human RGS4 inhibition | HEK293 M3R/RGS4 inducible, Fluo-4 calcium flux; stronger effect = higher value; triggered by carbachol at its EC20 | P49798 | B-score at 10 µM | 310,000 compounds, 0.45% hits | AID 463165;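 active = B-score, a plate-corrected calcium signal, over three deviations above library mean, with baseline fluorescence within five deviations of library mean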;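 also: RGS4 expression induced by doxycycline in cells with stable M3 receptor; B-score is computed from the integrated fluorescence ratio over baseline after carbachol; higher B-score means a larger calcium signal and so more RGS4 inhibition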
Target sequence (P49798 whole entry, looked up): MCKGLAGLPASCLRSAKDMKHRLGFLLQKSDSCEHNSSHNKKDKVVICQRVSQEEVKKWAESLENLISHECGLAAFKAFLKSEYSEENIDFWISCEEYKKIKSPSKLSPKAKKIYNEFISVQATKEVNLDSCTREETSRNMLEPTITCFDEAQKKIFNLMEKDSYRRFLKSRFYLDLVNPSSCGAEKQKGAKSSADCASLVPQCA
RGS4 act: potentiators or activators of RGS4; HEK293 M3R/inducible RGS4, carbachol calcium flux Fluo4; stronger effect = lower value; AID 463111; B-score at 10 µM; 310,000 compounds, 0.92% hits;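 active = B-score of the integrated calcium signal more than 4 SD below the library mean, with starting fluorescence not abnormally high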;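 also: negative B-score means reduced calcium response which marks RGS4 activation or potentiation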
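Assay system: HEK293 FlpIn-TREx cells, stable M3R, doxycycline-inducible RGS4 / Probe or stimulus: carbachol, ECmax concentration / Times: overnight RGS4 induction, 30 min dye load 37 °C, 20 min compound RT / Signal: kinetic calcium fluorescence imaging with Fluo4-AM dye, 2 µM / Measure: Agonist-evoked peak-minus-minimum fluorescence over baseline, integrated ratio, B score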
MrgX1 antag: antagonists of human MrgX1 receptor. Q96LB2. MRGX1-HEK293 calcium flux, Fluo-4, BAM8-22 antagonism; stronger effect = lower value. B-score at 10 µM. 310,000 compounds, 1.3% hits;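 active = calcium-response B-score plate-corrected more than 3 library SD below zero, starting fluorescence within 5 deviations, no agonist response on first addition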;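 also: peak minus trough fluorescence over baseline after final BAM8-22 challenge near maximal dose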
MrgX1 ant reconf: human MrgX1 receptor antagonism, re-confirmation screen. shares compounds with MrgX1 antag. MrgX1-HEK293, BAM8-22 calcium flux, Fluo-4; stronger effect = lower value. remaining BAM8-22 calcium response % of control (stronger effect = lower value), % at 10 µM. 2,300 compounds, 19% hits;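 active = remaining agonist calcium response no higher than 100% minus 3 SD of agonist-only control wells, with starting fluorescence near control levels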;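 also: agonist BAM8-22 given at a near maximal EC90 to ECmax level; peak minus minimum fluorescence divided by baseline after agonist addition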
HEK293 Ca flux: activity in parental HEK293 cells lacking MrgX1; fluorescence ratio F(max-min)/F0 at 10 µM; Fluo-4 calcium fluorescence, FDSS; 4,000 compounds, 2% hits; shares compounds with MrgX1 antag;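 active = duplicate-averaged calcium fluorescence ratio at least three times the standard deviation of buffer wells, a nonspecific response in parental cells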
HEK293 Ca counter: activity in parental HEK293 cells without MrgX1. shares compounds with MrgX1 antag. parental HEK293 calcium flux, Fluo-4 fluorescence ratio; stronger effect = higher value. fluorescence ratio F(max-min)/F0 at 10 µM. AID 624114. 4,000 compounds, 0.4% hits;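 active = calcium fluorescence ratio, averaged over duplicates, at least 3 SD of the buffer-well ratio, meaning a nonspecific response in receptor-free cells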;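 also: untransfected parental HEK293 lacking MrgX1 used as counterscreen for MrgX1 allosteric activators; fluorescence change taken during the second addition on a kinetic imager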
HEK293 Ca cntr2: counter-screen for MrgX1 activators: effect in parental HEK293 cells. 4,000 compounds, 8.7% hits. fluorescence ratio F(max-min)/F0 at 10 µM. Fluo-4 calcium fluorescence (FDSS); stronger effect = higher value. shares compounds with MrgX1 antag. AID 624115;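 active = calcium fluorescence ratio at least three times the spread of buffer wells, meaning a non-specific response in parental cells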
Starred values were filed as active, the others as inactive. Shown are actives, neighbours in structure and some others; about 3.5% of the full set was active somewhere.

Screening Cc1cc(C)n2c(=O)c3ccc(Cl)cc3nc2c1C#N returned MrgX1 allo act inactive, MrgX1 agonist inactive, RGS4 block inactive, RGS4 act inactive, MrgX1 antag -5.8*, MrgX1 ant reconf inactive, HEK293 Ca flux inactive, HEK293 Ca counter inactive and HEK293 Ca cntr2 inactive.
`COc1ccc(-n2nc3c(c2NC(=O)COc2cccc(OC)c2)CS(=O)(=O)C3)cc1` gave MrgX1 allo act inactive, MrgX1 agonist inactive, RGS4 block inactive, RGS4 act inactive, MrgX1 antag -7.5*, MrgX1 ant reconf inactive, HEK293 Ca flux inactive, HEK293 Ca counter inactive and HEK293 Ca cntr2 inactive.
COc1ccc(OC)c(Nc2nc3nonc3nc2N2CCCC(C)C2)c1 (configuration not stated) was read as MrgX1 allo act inactive, MrgX1 agonist inactive, RGS4 block inactive, RGS4 act inactive, MrgX1 antag -5.5*, MrgX1 ant reconf inactive, HEK293 Ca flux inactive, HEK293 Ca counter inactive and HEK293 Ca cntr2 inactive.
`CCn1c(SCC(=O)NC2CC2)nnc1-c1ccc(F)cc1` gave MrgX1 allo act inactive, MrgX1 agonist inactive, RGS4 block inactive, RGS4 act inactive and MrgX1 antag inactive.
COc1ccc(CC(=O)NCC(=O)Nc2ccccc2Br)cc1 was read as MrgX1 allo act inactive, MrgX1 agonist inactive, RGS4 block inactive, RGS4 act inactive, MrgX1 antag -6*, MrgX1 ant reconf inactive, HEK293 Ca flux inactive, HEK293 Ca counter inactive and HEK293 Ca cntr2 inactive.
`O=C(Nc1ccc(Cl)cc1)N(Cc1cccnc1)Cc1ccco1` gave MrgX1 allo act inactive, MrgX1 agonist inactive, RGS4 block inactive, RGS4 act inactive, MrgX1 antag -5.7*, MrgX1 ant reconf inactive, HEK293 Ca flux inactive, HEK293 Ca counter inactive and HEK293 Ca cntr2 inactive.
Screening O=c1oc2ccccc2c2c1SC(C(F)(F)F)C2 (configuration not stated) returned MrgX1 allo act inactive, MrgX1 agonist inactive, RGS4 block inactive, RGS4 act inactive, MrgX1 antag -5.1*, MrgX1 ant reconf 76%*, HEK293 Ca flux inactive, HEK293 Ca counter inactive and HEK293 Ca cntr2 inactive.
Screening COc1ccc(S(=O)(=O)N2CCC3(CC2)OCCN3S(=O)(=O)c2ccc(C)cc2)cc1OC returned MrgX1 allo act inactive, MrgX1 agonist inactive, RGS4 block inactive, RGS4 act inactive, MrgX1 antag -6.6*, MrgX1 ant reconf inactive, HEK293 Ca flux inactive, HEK293 Ca counter inactive and HEK293 Ca cntr2 inactive.
CCN1CCN(S(=O)(=O)c2cccc3nsnc23)CC1 was read as MrgX1 allo act inactive, MrgX1 agonist inactive, RGS4 block inactive, RGS4 act inactive and MrgX1 antag inactive.
`CC[C@H](C)[C@@H](C(=O)NCCCCCCCCCCC(=O)N1CCN(C(=O)OC(C)(C)C)CC1)n1cc(CCCCCNC(=O)OC(C)(C)C)nn1` gave MrgX1 allo act inactive, MrgX1 agonist inactive, MrgX1 antag -13*, MrgX1 ant reconf 44%*, HEK293 Ca flux inactive, HEK293 Ca counter inactive and HEK293 Ca cntr2 inactive.
O=C(CSc1ccccn1)Nc1nc2ccccc2s1 was read as MrgX1 allo act inactive, MrgX1 agonist inactive, RGS4 block inactive, RGS4 act inactive, MrgX1 antag -7.6*, MrgX1 ant reconf 85%*, HEK293 Ca flux inactive, HEK293 Ca counter inactive and HEK293 Ca cntr2 inactive.
O=C(NC(=S)Nn1cnnc1)c1ccccc1 was read as MrgX1 allo act inactive, MrgX1 agonist inactive, RGS4 block inactive, RGS4 act inactive, MrgX1 antag -8.3*, MrgX1 ant reconf 75%*, HEK293 Ca flux inactive, HEK293 Ca counter inactive and HEK293 Ca cntr2 inactive.
For CCC(=O)Nc1ccc(C(=O)Cn2ncc(Cl)c(Cl)c2=O)cc1 the results were MrgX1 allo act inactive, MrgX1 agonist inactive, RGS4 block inactive, RGS4 act inactive and MrgX1 antag inactive.
`O=C(OCCN1C(=O)c2ccccc2C1=O)c1cccs1` gave MrgX1 allo act inactive, MrgX1 agonist inactive, RGS4 block inactive, RGS4 act inactive, MrgX1 antag -5*, MrgX1 ant reconf inactive, HEK293 Ca flux inactive, HEK293 Ca counter inactive and HEK293 Ca cntr2 inactive.
Screening CC1(C)NC(=O)N(CC(=O)OCC(=O)Nc2cc(S(=O)(=O)N3CCCCCC3)ccc2Cl)C1=O returned MrgX1 allo act inactive, MrgX1 agonist inactive, RGS4 block inactive, RGS4 act inactive and MrgX1 antag inactive.
Cc1ccc(C(=O)Nc2ccc3c(c2)C(=O)N(C)C3=O)c(C)c1 was read as MrgX1 allo act inactive, MrgX1 agonist inactive, RGS4 block inactive, RGS4 act inactive, MrgX1 antag -6.8*, MrgX1 ant reconf inactive, HEK293 Ca flux inactive, HEK293 Ca counter inactive and HEK293 Ca cntr2 inactive.
Screening COCC(C)NC(=O)c1cc(-c2ccc(O)cc2)on1 (configuration not stated) returned MrgX1 allo act inactive, MrgX1 agonist inactive, RGS4 block inactive, RGS4 act inactive, MrgX1 antag -6*, MrgX1 ant reconf inactive, HEK293 Ca flux inactive, HEK293 Ca counter inactive and HEK293 Ca cntr2 inactive.
`CC(=O)c1c(C)[nH]c(C(=O)Nc2ccc(C)cc2Br)c1C` gave MrgX1 allo act inactive, MrgX1 agonist inactive, RGS4 block inactive, RGS4 act inactive and MrgX1 antag inactive.
Screening Cc1ccccc1N(CC(=O)Nc1ccc(S(=O)(=O)N2CCOCC2)cc1)S(C)(=O)=O returned MrgX1 allo act inactive, MrgX1 agonist inactive, RGS4 block inactive, RGS4 act inactive and MrgX1 antag inactive.
COc1ccc(NC(=O)CN(C)C(=O)c2ccc(-c3ccccc3Cl)o2)cc1 was read as MrgX1 allo act inactive, MrgX1 agonist inactive, RGS4 block inactive, RGS4 act inactive, MrgX1 antag -4.7*, MrgX1 ant reconf inactive, HEK293 Ca flux inactive, HEK293 Ca counter inactive and HEK293 Ca cntr2 inactive.
Clc1ccc(CN2C3=NCCCN3c3ccccc32)c(Cl)c1 was read as MrgX1 allo act inactive, MrgX1 agonist inactive, RGS4 block inactive, RGS4 act inactive and MrgX1 antag inactive.
CCCCc1cc(=O)oc2cc(C)cc(O)c12 was read as MrgX1 allo act inactive, MrgX1 agonist inactive, RGS4 block inactive, RGS4 act inactive and MrgX1 antag inactive.

Source: PubChem (Johns Hopkins Ion Channel Center)
